Assay results taken from ChEMBL document CHEMBL5107952, “Synthesis of low-molecular weight fucoidan derivatives and their binding abilities to SARS-CoV-2 spike proteins” (RSC Med Chem, 2021).
pIC50, pKi: −log10 of the molar value.

What was measured:
Type in all cases: cell-based, Severe acute respiratory syndrome coronavirus 2
[1] = (§1) Competitive inhibition of biotinylated heparin binding to His-tagged SARS-COV-2 B.1.1.7 variant recombinant spike glycoprotein del69-70/del144/N501Y/A570D/D614G/P681H/T716I/S982A/D1118H mutant expressed in Expi293F cells incubated for 120 sec by biolayer interferometry streptavidin sensor based assay
How it was run: (§2)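 Same heparin-competition BLI format with variant S proteins (B.1.1.7, B.1.351, P.1). Biotinylated heparin sat on streptavidin sensors, and S protein (1 μM) was in TBS (20 mM Tris, pH 7.4, 0.02% BSA). Bound (%) was read from the BLI signal. IC50 was fitted and converted to Ki via Cheng–Prusoff.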

[2] = Competitive inhibition of biotinylated heparin binding to His-tagged SARS-COV-2 B.1.351 variant recombinant spike glycoprotein D80A/D215G/K417N/E484K/N501Y/D614G/A701V mutant expressed in Expi293F cells assessed as inhibition constant incubated for 120 sec by biolayer interferometry streptavidin sensor based assay; how it was run: as §2
[3] = (§3) Competitive inhibition of biotinylated heparin binding to His-tagged SARS-COV-2 P.1 variant recombinant spike glycoprotein L18F/T20N/P26S/D138Y/R190S/K417T/E484K/N501Y/H655Y/T1027I mutant expressed in Expi293F cells incubated for 300 sec by biolayer interferometry streptavidin sensor based assay; how it was run: as §2
[4] = Competitive inhibition of biotinylated heparin binding to His-tagged SARS-COV-2 B.1.351 variant recombinant spike glycoprotein D80A/D215G/K417N/E484K/N501Y/D614G/A701V mutant expressed in Expi293F cells incubated for 120 sec by biolayer interferometry streptavidin sensor based assay; how it was run: as §2
[5] = as §1, with “cells assessed as inhibition constant” for “cells”; how it was run: as §2
[6] = as §3, with “cells assessed as inhibition constant” for “cells”; how it was run: as §2

CCCCCCCCO[C@H]1O[C@@H](C)[C@@H](O[C@@H]2O[C@@H](C)[C@@H](O[C@@H]3O[C@@H](C)[C@@H](O[C@@H]4O[C@@H](C)[C@@H](OS(=O)(=O)O)[C@@H](OS(=O)(=O)O)[C@@H]4OS(=O)(=O)O)[C@@H](OS(=O)(=O)O)[C@@H]3OS(=O)(=O)O)[C@@H](OS(=O)(=O)O)[C@@H]2OS(=O)(=O)O)[C@@H](OS(=O)(=O)O)[C@@H]1OS(=O)(=O)O
pIC50 [1]: 4.46 | pKi [2]: 5.18 | pIC50 [3]: 4.18 | pIC50 [4]: 4.07 | pKi [5]: 5.00 | pKi [6]: 5.16
